# High-throughput results deposited in PubChem BioAssay by several laboratories.
# FLuc stim CS = affects firefly luciferase, flagging false hits in luciferase stimulation screens | P08659 | ATPlite luciferase biochemical, luminescence, 10 min; 0 = ATP-free wells, 1 = DMSO control | activation factor at 10 µM | 200,000 tested, under 10 active | AID 1027;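 active = luciferase activation factor, scaled between plate controls, of at least 2 with compound at 10 µM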
# Target sequence (P08659 whole entry, looked up): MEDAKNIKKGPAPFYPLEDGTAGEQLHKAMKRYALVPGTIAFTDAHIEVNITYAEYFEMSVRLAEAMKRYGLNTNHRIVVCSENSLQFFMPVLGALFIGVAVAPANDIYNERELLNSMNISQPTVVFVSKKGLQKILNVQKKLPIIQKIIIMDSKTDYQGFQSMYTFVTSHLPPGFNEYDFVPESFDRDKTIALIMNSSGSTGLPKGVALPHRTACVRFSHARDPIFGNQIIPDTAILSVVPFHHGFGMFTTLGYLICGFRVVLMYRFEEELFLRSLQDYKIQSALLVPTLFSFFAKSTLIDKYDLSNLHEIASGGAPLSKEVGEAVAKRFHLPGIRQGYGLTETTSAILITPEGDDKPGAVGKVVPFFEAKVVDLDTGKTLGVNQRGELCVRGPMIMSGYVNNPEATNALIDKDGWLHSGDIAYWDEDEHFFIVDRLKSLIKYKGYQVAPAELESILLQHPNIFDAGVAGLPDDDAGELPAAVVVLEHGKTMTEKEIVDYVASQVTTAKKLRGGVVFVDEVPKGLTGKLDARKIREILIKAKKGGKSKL
#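 test system = cell-free luciferase reagent | medium = PBS as buffer for the ATP substrate | dosing = test compounds dosed from 2 mM stocks in 100% DMSO | incubation = 10 min at ambient temperature | detection = luminescence measurement of luciferase light output | benchmarks = low control with PBS replacing ATP, high control enzyme plus ATP without compound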
# PPC-1+TRAIL kill = compounds killing PPC-1 cancer cells with TRAIL present (potentiator screen, no TRAIL-free arm); PPC-1 cells + TRAIL, ATPLite viability luminescence; 220,000 tested, 0.41% active; AID 1443; cell killing (% activity), % at 4 µM or 5 µM;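 active = cell killing above 50% in the first pass at 4 µM, then a duplicate retest at 5 µM averaging 50% or more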;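 note: plate controls were cells with TRAIL plus DMSO for no effect and medium-only wells lacking cells for full effect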
# APP 5'UTR act = activates APP 5'UTR luciferase reporter | SH-SY5Y APP 5'UTR luciferase reporter, luminescence; zero percent = DMSO vehicle wells | activation, % at 2 µM | 190,000 tested, 1% active;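 active = activation above a set limit, based on mean plus 3 SD of controls, cut at about 140% in these data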
# TRAIL sens C8 = sensitizes caspase-8 expressing cells to TRAIL; inhibition (viability loss, TRAIL sensitization), % at 10 µM; AID 624354; NB7+C8 cells + TRAIL, ATPlite viability luminescence; 360,000 tested, 1% active;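 active = compounds causing at least 50% loss of cell viability in the single-dose screen, relative to plate controls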
# NF-kB neuron act = raises NF-kB expression in human neuronal cells. AID 1239. NF-kB reporter expression; stronger effect = higher value. 190,000 tested, 1.6% active. fold change at 12.5 µM; in the data active = fold change above about 3.3
# FLuc inh counter = inhibits firefly luciferase, flagging false hits in luciferase inhibition screens; inhibition, % at 10 µM; 200,000 tested, 1.5% active; ATPLite firefly luciferase biochemical luminescence, 10 min; P08659;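 active = inhibition above about 50% when tested at 10 µM, limit read from the data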
# Active calls of the source: *; . = no result given. The list is not random: actives were taken first. Their share in the collection is about 2.2%.
SMILES,FLuc stim CS,PPC-1+TRAIL kill,APP 5'UTR act,TRAIL sens C8,NF-kB neuron act,FLuc inh counter
CCOC(=O)[C@]12CCCC=C1N(CCc1ccc(OC)c(OC)c1)C(=O)[C@H](CC(=O)NCc1ccc(C)o1)C2,.,.,.,-6,.,.
COC(=O)CCCSc1nccn1-c1ccccc1,1.1,12,15,3,6*,-6
Cc1ccc(N=Nc2ccc3ccccc3c2O)cc1,.,.,.,75*,.,.
CC(=O)Nc1ccc(NC(=O)c2ccc(-c3ccnn3C)c3ccoc23)cc1,.,.,.,-1,.,.
CC1(C(=O)O)CCN1C(=O)c1cccc(C(F)(F)F)c1 (centres undefined),.,.,.,-24,.,.
Cc1cccc(C(=O)O/N=C(\N)c2cccc([N+](=O)[O-])c2)c1,0.1,2,95,45,2.9,87*
NC1=NC[C@@H](CC2CCCCC2)N1CCc1cc(C(F)(F)F)cc(C(F)(F)F)c1,.,.,.,93*,.,.
CC(C)C(=O)Nc1ccc2nn(-c3ccccc3)nc2c1,0.3,45,234*,54*,1.1,69*
CCc1ccc(C2=NN(C(C)=O)C(c3ccco3)C2)cc1 (centres undefined),0.8,-1,144*,4,4.7*,15
COc1ccc(C=NNc2nc3ccccc3s2)cc1,.,.,.,47,.,.
Nc1nc(-c2ccc3c(c2)CCCC3)cs1,0.4,29,95,11,5.3*,58*
Cc1ccsc1/C=C/c1ccc2ccccc2n1,0.6,27,177*,56*,5*,39
COCCN(Cc1ccccc1)C(=O)c1cccc(S(=O)(=O)N2CCN(Cc3ccccc3)CC2)c1,.,.,.,11,.,.
COCOCCn1cc(CN2CCS(=O)(=O)N(Cc3ccc(-c4ccc(Cl)c(Cl)c4)cc3)C(C)C2=O)nn1 (centres undefined),.,.,.,13,.,.
CCOc1ccc2nc(NC(=O)NC3CCCCC3)sc2c1,1,9,35,1,1.3,3
O=C(Nc1ccc2sccc2c1)c1ccc(Cl)s1,0.7,37,206*,18,7.7*,30
COc1ccccc1C(=O)NNC(=O)c1cccc(O)c1,.,.,.,50*,.,.
Clc1ccc2nc(-c3ccccc3)cn2c1,.,.,.,63*,.,.
Cc1ccc(NCc2nc3ccccc3n2C)cc1,0.3,44,175*,-7,5.3*,70*
O=C(OCc1ccccc1)c1c(-c2ccccc2)oc2c1C(OCCO)CCC2 (centres undefined),.,.,.,7,.,.
CS(=O)(=O)N1N=C(c2ccc(Br)cc2)CC1c1cccs1 (centres undefined),1,-18,8,7,2,-4
CN1CCN(C(=O)C[C@H]2C[C@H]3c4cc(NC(=O)NC5CCCCC5)ccc4O[C@H]3[C@@H](CO)O2)CC1,.,.,.,2,.,.
COc1ccc(CCCNC(=O)C2(C)Cc3c(-c4ccc5c(c4)OCO5)ccnc3O2)cc1 (centres undefined),.,.,.,-3,.,.
O=C(Nc1ccc2nsnc2c1)C1CC1,1,-2,-2,8,0.97,-2
COc1cccc(NC(=O)COc2ccccc2C(N)=O)c1,0.3,50,87,40,3.1,68*
SMILES,FLuc stim CS,PPC-1+TRAIL kill,APP 5'UTR act,TRAIL sens C8,NF-kB neuron act,FLuc inh counter
C[C@H](NC(=O)C[C@@H]1C=C[C@@H](NC(=O)CN2CCOCC2)[C@@H](CO)O1)c1ccccc1,.,.,.,-3,.,.
c1ccc(CSc2ncn(-c3ccccc3)n2)cc1,0.9,12,130,5,4.3*,11
Nc1nn(-c2ccccc2)c(N)c1N=Nc1ccc2c(c1)OCO2,0.5,12,92,20,7.5*,51*
CSc1ccccc1C(=O)Nc1ncc(C)s1,1,-10,-8,15,1.2,-2
Cc1ccc(CN=C2Nc3ccccc3CS2)cc1,0.2,34,143*,49,6.8*,81*
CC1(C(=O)Nc2cnc3ccccc3c2)CCN1Cc1cc2ccccc2o1 (centres undefined),.,.,.,9,.,.
CN(C)c1ccc(/C=C(\C#N)c2ccccc2)cc1,.,24,.,48,.,.
C(=N\Nc1nc(-c2ccccc2)cs1)/c1cccs1,0.9,19,47,0,7.4*,6
COc1ccc(C(=O)CN2C(=O)c3ccccc3S2(=O)=O)cc1,.,38,.,65*,.,.
CCCCOC(=O)Nc1nc2ccc(OC)cc2s1,0.9,-2,32,7,2.2,6
CCOc1ccc(/C=C/C(=O)c2ccccc2)cc1OC,0.7,21,144*,21,0.96,28
CC(C)(C)c1ccc(S(=O)(=O)Nc2ccc(C(O)(C(F)(F)F)C(F)(F)F)cc2)cc1,.,.,.,5,.,.
Cc1nc2c(OCc3ccc(OC(F)F)cc3)cccn2c1N(C)C(=O)CCC1CCCC1,.,.,.,11,.,.
Cc1cccc(C)c1-n1nnnc1C1c2ccccc2C(=O)N1CCCN1CCOCC1 (centres undefined),.,.,.,1,.,.
C#CCOCCOCCOCCNc1nc(N2CCN(C(=O)CCCCCCCCCCNC(=O)Cn3cc(CCCCCN)nn3)CC2)nc(N2CCN(C(=O)CCCCCCCCCCNC(=O)[C@H](CO)n3cc(CCCCCN)nn3)CC2)n1,.,.,.,-2,.,.
CC(Oc1ccc(Cl)cc1Cl)c1nc(-c2ccc(NC(=O)c3ccccn3)cc2)no1 (centres undefined),0.7,-5,147*,14,1.3,32
C[C@H](NC(=O)C1CCN(C(=O)[C@@H]2CCCN2C(=O)OC(C)(C)C)CC1)C(=O)NCc1ccc(F)cc1,.,.,.,14,.,.
O=C(Nc1nnc(SCC(=O)N2CCCc3ccccc32)s1)c1ccc2ccccc2c1,0.1,64*,55,83*,2.4,92*
Clc1ccc2nc3c4ccccc4cnn3c2c1,0.4,32,217*,40,8*,63*
CCCCN(C(=O)NC(=O)Nc1nc2ccc(OC)cc2s1)S(C)(=O)=O,0.5,50,24,17,1.7,50*
O=[N+]([O-])c1ccc(O)c(C=NN2CCCCC2)c1,.,.,.,-19,.,.
Clc1ccccc1Nc1nc(-c2cccnc2)cs1,0.2,.,195*,45,7.8*,84*
CC(C)OCCCNc1ncnc2c1cnn2-c1ccccc1,0.3,.,194*,49,6*,74*
COc1ccc2oc(C(=O)N3CCc4ccccc43)c(C)c2c1,.,.,.,82*,.,.
CCOC(=O)CN1N=C(/C=C/c2ccc(C)cc2)CCC1=O,1,10,-10,-2,1.4,1
SMILES,FLuc stim CS,PPC-1+TRAIL kill,APP 5'UTR act,TRAIL sens C8,NF-kB neuron act,FLuc inh counter
CC1=NNC(=O)C1CC(=O)N/N=C/C(Br)=C/c1ccccc1 (centres undefined),.,20,.,-6,.,.
CN(C)c1ccc(NC(=O)COC(=O)CCC(=O)c2ccc(F)cc2)cc1,0.5,9,7,-8,0.94,51*
CNc1nc(-c2ccccc2)c2sccc2n1,.,.,.,3,.,.
CC1=NN(c2ccccc2)C(=O)C1=Cc1ccccc1,.,.,.,0,.,.
COc1ccc(OC)c(CN2CCN(C(=O)c3cccc(S(=O)(=O)N(C)c4ccccc4)c3)CC2)c1,.,.,.,2,.,.
O=C(Cc1ccsc1-c1ccccc1)NO,1,7,17,63*,2,-4
Cc1cccc(C)c1NC(=O)C(C1CC1)n1c(-c2ccc(-c3ccccc3)cc2)nc2ccccc21 (centres undefined),.,.,.,24,.,.
C=CC(=O)Nc1cccc(Nc2nc(N[C@H]3CC[C@H](N(C)C)CC3)nc3c2ncn3C(C)C)c1,.,.,.,83*,.,.
